{"data": "Experimental data gathered from unrelated publications", "target": "Myosin light chain kinase (MYLK3, Homo sapiens, UniProt Q32MK0)", "Residues used in one study (Q32MK0 1-819)": "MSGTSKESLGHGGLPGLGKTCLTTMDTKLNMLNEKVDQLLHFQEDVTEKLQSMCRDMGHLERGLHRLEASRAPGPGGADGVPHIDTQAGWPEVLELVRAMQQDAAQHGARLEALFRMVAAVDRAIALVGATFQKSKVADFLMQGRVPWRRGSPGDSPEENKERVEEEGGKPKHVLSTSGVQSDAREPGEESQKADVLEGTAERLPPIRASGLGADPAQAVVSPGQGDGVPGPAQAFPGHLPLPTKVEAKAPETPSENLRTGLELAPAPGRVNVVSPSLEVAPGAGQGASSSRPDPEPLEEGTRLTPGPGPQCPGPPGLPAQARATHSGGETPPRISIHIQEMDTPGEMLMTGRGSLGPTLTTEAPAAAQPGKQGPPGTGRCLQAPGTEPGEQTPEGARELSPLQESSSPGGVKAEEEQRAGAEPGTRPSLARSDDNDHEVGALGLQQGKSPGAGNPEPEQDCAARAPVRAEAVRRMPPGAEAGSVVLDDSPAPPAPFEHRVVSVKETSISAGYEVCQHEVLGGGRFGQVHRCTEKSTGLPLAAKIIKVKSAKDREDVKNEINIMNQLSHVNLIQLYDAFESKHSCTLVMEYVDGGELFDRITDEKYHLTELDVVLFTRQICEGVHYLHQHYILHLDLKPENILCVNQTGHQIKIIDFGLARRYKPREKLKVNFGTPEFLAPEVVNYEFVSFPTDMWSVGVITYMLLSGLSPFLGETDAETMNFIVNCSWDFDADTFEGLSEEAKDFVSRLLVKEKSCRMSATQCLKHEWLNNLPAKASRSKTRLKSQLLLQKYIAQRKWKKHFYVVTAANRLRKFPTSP", "note": "Each line is one published result; the experiments were not run side by side."}
{"SMILES": "COc1ncccc1-c1cnn2ccc(N3CCN(C(=O)OC(C)C)CC3)nc12", "test": "binding, competition with immobilised ligand", "setting": "1 µM", "endpoint": "remaining binding", "result": "100%"}
{"SMILES": "COc1cc(Nc2ncc(F)c(Nc3ccc4c(n3)NC(=O)C(C)(C)O4)n2)cc(OC)c1OC", "test": "binding, competition with immobilised ligand", "setting": "10 µM", "endpoint": "inhibition", "result": "30%"}
{"SMILES": "N#CC1(c2ccccn2)CCN(Cc2cc(C(=O)O)c(=O)n3ccccc23)CC1", "test": "cell-free assay, competition with immobilised ligand", "setting": "1 µM", "endpoint": "remaining binding", "result": "87%"}
{"SMILES": "Cn1cc(-c2cc(F)cc(N3CCn4c(cc5c4CCCC5)C3=O)c2CO)cc(Nc2ccc(N3CCN(C4COC4)CC3)cn2)c1=O", "test": "enzyme activity, inhibitor", "setting": "0.1 µM", "endpoint": "inhibition", "result": "-5%"}
{"SMILES": "Cn1cncc1[C@](O)(COc1ccc(C#N)cc1-c1ccc(OC(F)(F)F)cc1)c1ccc(C#N)cc1", "test": "cell-free assay, competition with immobilised ligand", "setting": "1 µM", "endpoint": "remaining binding", "result": "100%"}
{"SMILES": "Nc1ncc(-c2nc(N3CCOCC3)nc(N3CCOCC3)n2)c(C(F)F)n1", "test": "binding, competition with immobilised ligand", "setting": "10 µM", "endpoint": "remaining binding", "result": "84%"}
{"SMILES": "Cn1cc(-c2cccc(N3CCc4c(sc5c4CC(C)(C)C5)C3=O)c2CO)cc(Nc2ccncn2)c1=O", "test": "enzyme activity, inhibitor", "setting": "1 µM", "endpoint": "inhibition", "result": "-8%"}
{"SMILES": "Cc1nn(C)cc1-c1nc2c(N3CCN(Cc4ccc(Cl)cc4)CC3)c(Cl)cnc2[nH]1", "test": "binding, competition with immobilised ligand", "setting": "1 µM", "endpoint": "remaining binding", "result": "100%"}
